Assay outcomes deposited in PubChem BioAssay by several laboratories.
Diaphorase act – counter-screen for diaphorase-based assays: diaphorase activators and chemical reducers; Diaphorase/resazurin coupled assay, resorufin fluorescence, 16 min; active compounds read high; 1 = vehicle wells, 0 = NADH-free wells; activation factor at 20 µM; 0.005% of 190,000 active; AID 1229;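 active = diaphorase activity raised at least twofold by the compound at 20 µM; inactive = activation factor below 2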
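Measured by – red resorufin fluorescence at 544/590 nm excitation/emission · Test system – Clostridium kluyveri diaphorase, purified enzyme · Incubation – reaction time 16 min, room temperature · Buffer or medium – 50 mM HEPES pH 7.4 with 4.542 mM MgCl2, 0.005% Tween 20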
ROMK mod – modulates human ROMK potassium channel activity | Tet-inducible ROMK, thallium flux fluorescence; actives lie on both sides | B-score at 10 µM | 2% of 130,000 active;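 active = signal ratio slope over the read window, or its plate-corrected B-score, at least 3 SD from the plate mean, either direction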;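 also: B-score of the F/F0 ratio slope over 7 to 12 s after thallium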
Target sequence (P48048 whole entry, looked up): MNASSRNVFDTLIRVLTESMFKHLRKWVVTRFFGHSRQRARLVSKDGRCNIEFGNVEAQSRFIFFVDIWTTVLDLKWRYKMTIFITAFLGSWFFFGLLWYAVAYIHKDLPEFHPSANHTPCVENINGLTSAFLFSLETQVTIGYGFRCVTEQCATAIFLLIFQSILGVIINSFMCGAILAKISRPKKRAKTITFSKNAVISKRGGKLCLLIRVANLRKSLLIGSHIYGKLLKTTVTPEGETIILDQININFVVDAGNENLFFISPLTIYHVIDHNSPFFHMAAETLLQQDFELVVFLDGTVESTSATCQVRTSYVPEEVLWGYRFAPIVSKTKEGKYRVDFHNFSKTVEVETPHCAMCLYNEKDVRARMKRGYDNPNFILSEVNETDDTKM
Lmaj promast – inhibitors of Leishmania major promastigote growth; Leishmania major promastigotes, resazurin fluorescence viability; inhibition, % at 10 µM; 9% of 200,000 active; in the data active = inhibition above about 50%;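 also: promastigotes grown with compound for 44 hours at 28 °C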
Diaph inh CS – diaphorase inhibition or chemical oxidation counter-screen; inhibition, % at 20 µM; diaphorase resazurin-to-resorufin fluorescence, NADH, 16 min; bacterial (C. kluyveri) enzyme, not human; 0.69% of 190,000 active;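 active = primary screen inhibition at 20 µM above a set limit, cut at about 50% in these data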;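 also: plate controls were DMSO with full reaction for no effect and wells lacking NADH for full effect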
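Benchmarks: positive control wells lacking NADH, neutral wells with DMSO only. System: bacterial diaphorase enzyme (C. kluyveri). Input: 0.14 U/mL diaphorase, enzyme working solution. Detection: resorufin fluorescence, excitation 544 nm, emission 590 nm. Times: 16-min room-temperature incubation before reading.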
WT yeast gro inh – growth inhibition of WT yeast, mitochondrial fusion screen; mitochondrial fusion phenotypic screen, WT strain; inhibition, % at 10 µM; 2.1% of 190,000 active; in the data active = inhibition above about 58%; tested in S. cerevisiae
Cl transport mod – KCC2 (human) Cl- transport modulation. KCC2 cells, thallium flux FluoZin-2 fluorescence. B-score of Tl+ flux slope (higher = more flux/activation; lower = inhibition) at 10 µM. 2.2% of 190,000 active;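 active = thallium flux slope and its plate-corrected score both differing from the plate sample mean at a set confidence after two filtering rounds, in either direction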;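 also: slope of fluorescence scaled to starting intensity during 10 to 20 s after thallium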
Starred values were filed as active, the others as inactive. This is a sample that favours compounds with a hit; in the whole collection about 12% have one here.

`Cn1nnnc1SCC(=O)Nc1ccccc1C(N)=O` gave Diaphorase act 1.1, Lmaj promast 2, Diaph inh CS -6, WT yeast gro inh 3 and Cl transport mod -0.21.
`CCN(CC)S(=O)(=O)c1cccc(C(=O)N[C@@H](C)c2nc3ccccc3[nH]2)c1` gave Diaphorase act 1, ROMK mod 0.56, Lmaj promast 2, Diaph inh CS 1, WT yeast gro inh -4 and Cl transport mod -0.6.
OCC1(CCOc2ccccc2)CCN(Cc2ccc3c(c2)OCCO3)CC1 was read as Diaphorase act 1.1, ROMK mod -2.3, Lmaj promast 92*, Diaph inh CS -13, WT yeast gro inh 11 and Cl transport mod 0.37.
Screening O=C(CSCc1ccccc1)N1CCN(Cc2ccc3c(c2)OCO3)CC1 returned Diaphorase act 0.8, ROMK mod -2.9*, Lmaj promast 99*, Diaph inh CS 19, WT yeast gro inh -4 and Cl transport mod 0.018.
Screening COc1ccc(NC(=O)CN2CCC(NC(=O)C3CCCCC3)CC2)cc1 returned Diaphorase act 0.9, ROMK mod -0.22, Lmaj promast 70*, Diaph inh CS 13 and WT yeast gro inh 33.
Screening Cc1cc(C)c[n+](CC(=O)c2ccc(NC(=O)c3ccccc3)cc2)c1 returned Diaphorase act 0.3, ROMK mod -0.22, Lmaj promast -2, Diaph inh CS 71*, WT yeast gro inh -3 and Cl transport mod 0.97.
For COc1ccc(CNCC(=O)Nc2ccccc2-n2cccc2)cc1 the results were Diaphorase act 0.9, ROMK mod 1.5, Lmaj promast -5, Diaph inh CS 6, WT yeast gro inh 1 and Cl transport mod -0.45.
For O=C(NCCC1=CCCCC1)C1COc2ccccc2O1 (stereo not drawn) the results were Diaphorase act 0.8, Lmaj promast -10, Diaph inh CS 16, WT yeast gro inh -4 and Cl transport mod 0.42.
Screening CCc1ccc(C(=O)NC(=S)Nc2ccc3c(c2)OCCO3)cc1 returned Diaphorase act 0.7, Lmaj promast 0, Diaph inh CS 35, WT yeast gro inh 19 and Cl transport mod 1.6.
For CCC1Oc2ccc(C)cc2N(CC(=O)N(Cc2cccnc2)Cc2ccc(C)o2)C1=O (stereo not drawn) the results were Diaphorase act 0.7, Lmaj promast 100*, Diaph inh CS 25, WT yeast gro inh 0 and Cl transport mod -0.6.
Screening CCOc1cc2[nH]c(=S)n(C3CC3)c(=O)c2cc1OCC returned Diaphorase act 0.9, ROMK mod -0.033, Lmaj promast -5, Diaph inh CS 10, WT yeast gro inh -2 and Cl transport mod 1.2.
Screening CCn1c(SCc2ccc([N+](=O)[O-])cc2)nnc1C(C)NC(=O)c1ccc(C)cc1 (stereo not drawn) returned Diaphorase act 0.9, Lmaj promast 0, Diaph inh CS 5, WT yeast gro inh 6 and Cl transport mod 0.058.
`CCOC(=O)NNC(=S)Nc1c(C)n(C)n(-c2ccccc2)c1=O` gave Cl transport mod -0.32.
O=C(CCl)N1N=C(c2ccco2)CC1c1cccs1 (stereo not drawn) was read as Diaphorase act 1, Lmaj promast 90*, Diaph inh CS 5, WT yeast gro inh -25 and Cl transport mod -1.2.
Screening O=C(C1COc2ccccc2O1)N1CCN(Cc2ccc3c(c2)OCO3)CC1 (stereo not drawn) returned Diaphorase act 0.9, Lmaj promast 89*, Diaph inh CS 9, WT yeast gro inh 21 and Cl transport mod 0.89.
For O=C1/C(=C/c2ccncc2)SC(=S)N1C1CCS(=O)(=O)C1 (stereo not drawn) the results were Diaphorase act 0.7, Lmaj promast 100*, Diaph inh CS 28 and WT yeast gro inh -14.
Cc1ccc(Cn2nc3c(cc2=O)CCc2ccccc2-3)cc1 was read as Diaphorase act 0.8, ROMK mod -2.3, Lmaj promast -4, Diaph inh CS 25 and WT yeast gro inh 74*.
For Cc1ccc(OCC(O)Cn2c3ccccc3c3ccccc32)cc1 (stereo not drawn) the results were Diaphorase act 0.8, Lmaj promast -2, Diaph inh CS 17 and WT yeast gro inh 47.
`Cn1c(=O)c2c(SCc3cccnc3)nc(C3CC3)nc2n(C)c1=O` gave Diaphorase act 0.9, Lmaj promast 53*, Diaph inh CS 6 and WT yeast gro inh 5.
Cc1ccc(NC(=O)c2cccc(NC(=O)/C=C/c3ccco3)c2)cc1C was read as Diaphorase act 0.8, Lmaj promast 3, Diaph inh CS 22, WT yeast gro inh 33 and Cl transport mod -1.1.
`C/C(=N\NC(=O)C(=O)Nc1cc(Cl)ccc1Cl)c1ccncc1` gave Diaphorase act 0.9, ROMK mod 1.6, Lmaj promast 48, Diaph inh CS 9, WT yeast gro inh -13 and Cl transport mod -0.36.
`COc1ccc(-c2nn(-c3ccccc3)cc2CNC(=O)c2cccc([N+](=O)[O-])c2)cc1` gave Diaphorase act 0.8, Lmaj promast 52*, Diaph inh CS 19, WT yeast gro inh 10 and Cl transport mod 0.45.
`Fc1cnc(Cl)nc1N1CCN(c2ccccc2)CC1` gave Cl transport mod -0.14.
`CC1CCCN(CC(=O)Nc2ccc(S(=O)(=O)N3CCCCCC3)cc2)C1` (stereo not drawn) gave Diaphorase act 0.9, ROMK mod -0.79, Lmaj promast 84*, Diaph inh CS 12, WT yeast gro inh 4 and Cl transport mod 0.061.
Screening CN(C)N1C(N)=C(C#N)C(c2cccnc2)C2=C1CCCC2=O (stereo not drawn) returned Diaphorase act 1, ROMK mod 0.92, Lmaj promast 20, Diaph inh CS 0, WT yeast gro inh -5 and Cl transport mod 0.78.
For CCOC(=O)C1(Cc2ccc(Cl)cc2)CCN(Cc2ccon2)CC1 the results were Diaphorase act 0.7, ROMK mod -0.21, Lmaj promast 95*, Diaph inh CS 34, WT yeast gro inh 3 and Cl transport mod 0.53.
For Oc1ccc(/C=N/Nc2ccc3ccccc3c2)c(O)c1 the results were Diaphorase act 0.7, ROMK mod -0.016, Lmaj promast 85*, Diaph inh CS 33, WT yeast gro inh 49 and Cl transport mod 0.021.
